Reference: ChEMBL document CHEMBL1765047, “Synthesis and in vivo evaluation of (S)-6-(4-fluorophenoxy)-3-((1-[11C]methylpiperidin-3-yl)methyl)-2-o-tolylquinazolin-4(3H)-one, a potential PET tracer for growth hormone secretagogue receptor (GHSR)” (Bioorg Med Chem, 2011)

Key:
Lung [1] = experiment: Drug uptake in CD1 mouse lung at 0.1 mCi, iv after 30 mins by gamma scintillation counting; format: ADME, organism-based; conditions: in vivo, 0.5 h
How it was run: (§1)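 Baseline whole-body distribution in male CD1 mice (23-28 g). Tracer 0.1 mCi in 0.2 mL saline (~4000 mCi/μmol) into lateral tail vein. Cervical dislocation at 10, 30 or 90 min; organs dissected on ice, weighed, gamma-counted alongside injectate aliquots as standards. Reported as %ID/g tissue, mean ± SD, n=5.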

[2] = Drug uptake in CD1 mouse adrenal at 0.1 mCi, iv after 30 mins by gamma scintillation counting; format: ADME, organism-based, Adrenal gland; conditions: in vivo, 0.5 h; how it was run: as §1
[3] = Drug uptake in CD1 mouse testis at 0.1 mCi, iv after 30 mins by gamma scintillation counting; format: ADME, organism-based; conditions: in vivo, 0.5 h; how it was run: as §1
Muscle tissue [4] = experiment: Drug uptake in CD1 mouse muscle at 0.1 mCi, iv after 30 mins by gamma scintillation counting; format: ADME, organism-based; conditions: in vivo, 0.5 h; how it was run: as §1
Liver [5] = experiment: Drug uptake in CD1 mouse liver at 0.1 mCi, iv after 30 mins by gamma scintillation counting; format: ADME, organism-based; conditions: in vivo, 0.5 h; how it was run: as §1
Blood [6] = experiment: Drug uptake in CD1 mouse blood at 0.1 mCi, iv after 90 mins by gamma scintillation counting; format: ADME, organism-based; conditions: in vivo, 1.5 h; how it was run: as §1
Heart [7] = experiment: Drug uptake in CD1 mouse heart at 0.1 mCi, iv after 90 mins by gamma scintillation counting; format: ADME, organism-based; conditions: in vivo, 1.5 h; how it was run: as §1
Lung [8] = experiment: Drug uptake in CD1 mouse lung at 0.1 mCi, iv after 90 mins by gamma scintillation counting; format: ADME, organism-based; conditions: in vivo, 1.5 h; how it was run: as §1
[9] = Drug uptake in CD1 mouse adrenal at 0.1 mCi, iv after 90 mins by gamma scintillation counting; format: ADME, organism-based, Adrenal gland; conditions: in vivo, 1.5 h; how it was run: as §1
[10] = Drug uptake in CD1 mouse testis at 0.1 mCi, iv after 90 mins by gamma scintillation counting; format: ADME, organism-based; conditions: in vivo, 1.5 h; how it was run: as §1
Muscle tissue [11] = experiment: Drug uptake in CD1 mouse muscle at 0.1 mCi, iv after 90 mins by gamma scintillation counting; format: ADME, organism-based; conditions: in vivo, 1.5 h; how it was run: as §1
Liver [12] = experiment: Drug uptake in CD1 mouse liver at 0.1 mCi, iv after 90 mins by gamma scintillation counting; format: ADME, organism-based; conditions: in vivo, 1.5 h; how it was run: as §1
Blood [13] = experiment: Drug uptake in CD1 mouse blood at 0.1 mCi, iv after 90 mins in presence of (S)-6-(4-Fluorophenoxy)-3-(piperidin-3-ylmethyl)-2-o-tolylquinazolin-4(3H)-one; format: ADME, organism-based; conditions: in vivo, 1.5 h
How it was run: (§2)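 Blockade arm: male CD1 mice (23-28 g) given 1 mg/kg blocker s.c. in saline/alcohol 9:1, or vehicle alone, 15 min before tail-vein tracer (0.1 mCi in 0.2 mL saline, ~4000 mCi/μmol). Killed by cervical dislocation at 90 min; organs dissected on ice, weighed, gamma-counted against injectate standards; %ID/g tissue, mean ± SD, n=5.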

Heart [14] = experiment: Drug uptake in CD1 mouse heart at 0.1 mCi, iv after 90 mins in presence of (S)-6-(4-Fluorophenoxy)-3-(piperidin-3-ylmethyl)-2-o-tolylquinazolin-4(3H)-one; format: ADME, organism-based; conditions: in vivo, 1.5 h; how it was run: as §2
Lung [15] = experiment: Drug uptake in CD1 mouse lung at 0.1 mCi, iv after 90 mins in presence of (S)-6-(4-Fluorophenoxy)-3-(piperidin-3-ylmethyl)-2-o-tolylquinazolin-4(3H)-one; format: ADME, organism-based; conditions: in vivo, 1.5 h; how it was run: as §2
[16] = Drug uptake in CD1 mouse adrenal at 0.1 mCi, iv after 90 mins in presence of (S)-6-(4-Fluorophenoxy)-3-(piperidin-3-ylmethyl)-2-o-tolylquinazolin-4(3H)-one; format: ADME, organism-based, Adrenal gland; conditions: in vivo, 1.5 h; how it was run: as §2
[17] = Drug uptake in CD1 mouse testis at 0.1 mCi, iv after 90 mins in presence of (S)-6-(4-Fluorophenoxy)-3-(piperidin-3-ylmethyl)-2-o-tolylquinazolin-4(3H)-one; format: ADME, organism-based; conditions: in vivo, 1.5 h; how it was run: as §2
Muscle tissue [18] = experiment: Drug uptake in CD1 mouse muscle at 0.1 mCi, iv after 90 mins in presence of (S)-6-(4-Fluorophenoxy)-3-(piperidin-3-ylmethyl)-2-o-tolylquinazolin-4(3H)-one; format: ADME, organism-based; conditions: in vivo, 1.5 h; how it was run: as §2
Heart [19] = experiment: Drug uptake in CD1 mouse heart at 0.1 mCi, iv after 30 mins by gamma scintillation counting; format: ADME, organism-based; conditions: in vivo, 0.5 h; how it was run: as §1
Liver [20] = experiment: Drug uptake in CD1 mouse liver at 0.1 mCi, iv after 90 mins in presence of (S)-6-(4-Fluorophenoxy)-3-(piperidin-3-ylmethyl)-2-o-tolylquinazolin-4(3H)-one; format: ADME, organism-based; conditions: in vivo, 1.5 h; how it was run: as §2
Cerebellum = experiment: Drug uptake in CD1 mouse cerebellum at 0.1 mCi, iv after 10 mins by gamma scintillation counting; format: ADME, organism-based; conditions: in vivo
How it was run: (§3)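 Baseline regional brain study in male CD1 mice (23-28 g) injected via tail vein with 0.1 mCi tracer in 0.2 mL saline (~4000 mCi/μmol). Killed at 10, 30, 60 or 90 min; brain regions dissected on ice, weighed and gamma-counted with injectate standards. Reported as %ID/g tissue, mean ± SD, n=3.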

Hypothalamus = experiment: Drug uptake in CD1 mouse hypothalamus at 0.1 mCi, iv after 10 mins by gamma scintillation counting; format: ADME, organism-based; conditions: in vivo; how it was run: as §3
Hippocampus = experiment: Drug uptake in CD1 mouse hippocampus at 0.1 mCi, iv after 10 mins by gamma scintillation counting; format: ADME, organism-based; conditions: in vivo; how it was run: as §3
Cortex = experiment: Drug uptake in CD1 mouse cortex at 0.1 mCi, iv after 10 mins by gamma scintillation counting; format: ADME, organism-based; conditions: in vivo; how it was run: as §3

## Cc1ccccc1-c1nc2ccc(Oc3ccc(F)cc3)cc2c(=O)n1C[C@H]1CCCN([11CH3])C1
Lung [1]
  Drug uptake: 24.02 % ID/g
[2]
  Drug uptake: 10.77 % ID/g
[3]
  Drug uptake: 1.39 % ID/g
Muscle tissue [4]
  Drug uptake: 3.02 % ID/g
Liver [5]
  Drug uptake: 14.6 % ID/g
Blood [6]
  Drug uptake: 2.01 % ID/g
Heart [7]
  Drug uptake: 2.94 % ID/g
Lung [8]
  Drug uptake: 14.74 % ID/g
[9]
  Drug uptake: 7.87 % ID/g
[10]
  Drug uptake: 1.96 % ID/g
Muscle tissue [11]
  Drug uptake: 2.09 % ID/g
Liver [12]
  Drug uptake: 13.46 % ID/g
Blood [13]
  Drug uptake: 2.01 % ID/g
Heart [14]
  Drug uptake: 3.74 % ID/g
Lung [15]
  Drug uptake: 16.28 % ID/g
[16]
  Drug uptake: 10.02 % ID/g
[17]
  Drug uptake: 2.25 % ID/g
Muscle tissue [18]
  Drug uptake: 2.22 % ID/g
Heart [19]
  Drug uptake: 3.91 % ID/g
Liver [20]
  Drug uptake: 14.77 % ID/g
Cerebellum
  Drug uptake: 0.63 % ID/g
Hypothalamus
  Drug uptake: 0.56 % ID/g
Hippocampus
  Drug uptake: 0.6 % ID/g
Cortex
  Drug uptake: 0.63 % ID/g
